Measurements published in ChEMBL document CHEMBL1136635, “Modification of the N-terminus of peptidomimetic protein tyrosine phosphatase 1B (PTP1B) inhibitors: identification of analogues with cellular activity” (Bioorg Med Chem Lett, 2003).

Key:
[1] = target: Receptor-type tyrosine-protein phosphatase F (Homo sapiens) (UniProt P10586); test: Inhibitory activity against phosphatase (LAR) at a concentration of 100 uM
In short: (§1)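 Purified recombinant human enzyme constructs; PTP1B is a C-terminally truncated soluble form, tested alongside LAR and SHP-2. Activity is read as the initial rate of p-nitrophenyl phosphate (pNPP) hydrolysis and reported as percent inhibition. PTP1B is tested at 100, 10 and 1 µM, or 10 and 1 µM in the salicylate series; LAR and SHP-2 at 100 µM.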

[2] = Uptake of 2-DOG (2-deoxyglucose) into L6 myocytes in the presence of half-maximal concentration of insulin at 100 uM; assay type: functional, Rattus norvegicus
In short: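 L6 myotubes are exposed to compound at 100 µM with 10 nM insulin, a dose eliciting about 50% of maximal uptake. The initial rate of 2-[3H]deoxyglucose uptake is measured, with L-[14C]glucose marking extracellular space, and normalized to recovered lysate protein. Net insulin-dependent transport with inhibitor is expressed as a percent of that without inhibitor.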

[3] = target: T1, Tyrosine-protein phosphatase non-receptor type 11 (Homo sapiens) (UniProt Q06124); test: Inhibition of recombinant human phosphatase (SHP-2) at a concentration of 100 uM; in short: as §1
T1 sequence (whole entry): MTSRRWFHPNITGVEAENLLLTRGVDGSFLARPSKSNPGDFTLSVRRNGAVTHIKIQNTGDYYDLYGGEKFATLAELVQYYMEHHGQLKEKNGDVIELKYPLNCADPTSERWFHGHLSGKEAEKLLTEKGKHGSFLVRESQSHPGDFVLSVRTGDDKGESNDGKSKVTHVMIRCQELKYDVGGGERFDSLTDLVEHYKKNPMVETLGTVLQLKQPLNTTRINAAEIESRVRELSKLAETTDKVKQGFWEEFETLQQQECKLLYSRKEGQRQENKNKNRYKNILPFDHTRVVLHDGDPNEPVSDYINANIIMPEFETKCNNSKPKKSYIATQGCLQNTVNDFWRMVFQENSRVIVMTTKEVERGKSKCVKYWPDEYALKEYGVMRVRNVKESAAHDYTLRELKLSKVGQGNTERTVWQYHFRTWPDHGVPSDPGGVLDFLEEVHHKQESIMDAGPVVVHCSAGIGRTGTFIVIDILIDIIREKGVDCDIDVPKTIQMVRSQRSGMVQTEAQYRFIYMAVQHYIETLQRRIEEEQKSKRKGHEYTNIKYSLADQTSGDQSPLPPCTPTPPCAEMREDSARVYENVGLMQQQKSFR

[4] = target: T2, Tyrosine-protein phosphatase non-receptor type 1 (Homo sapiens) (UniProt P18031); test: Inhibitory activity against human protein tyrosine phosphatase 1B (PTP1B) at a concentration of 1 uM; in short: as §1
T2 sequence (whole entry): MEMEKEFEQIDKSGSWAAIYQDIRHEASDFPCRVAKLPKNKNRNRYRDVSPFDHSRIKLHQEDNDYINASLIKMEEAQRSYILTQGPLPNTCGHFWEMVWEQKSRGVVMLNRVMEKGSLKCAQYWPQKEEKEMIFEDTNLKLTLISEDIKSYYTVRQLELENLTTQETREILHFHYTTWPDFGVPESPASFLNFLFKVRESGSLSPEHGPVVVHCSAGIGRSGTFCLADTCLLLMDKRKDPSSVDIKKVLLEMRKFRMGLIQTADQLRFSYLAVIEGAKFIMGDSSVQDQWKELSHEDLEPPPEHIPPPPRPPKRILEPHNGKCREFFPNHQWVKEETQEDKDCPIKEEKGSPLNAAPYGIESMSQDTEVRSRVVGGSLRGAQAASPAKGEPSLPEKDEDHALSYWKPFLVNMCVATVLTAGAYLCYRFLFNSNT

[5] = target: T2, Tyrosine-protein phosphatase non-receptor type 1 (Homo sapiens); test: Inhibitory activity against human protein tyrosine phosphatase 1B (PTP1B) at a concentration of 10 uM; in short: as §1
[6] = target: T2, Tyrosine-protein phosphatase non-receptor type 1 (Homo sapiens); test: Inhibitory activity against human protein tyrosine phosphatase 1B (PTP1B) at a concentration of 100 uM; in short: as §1

Receptor-type tyrosine-protein phosphatase F (Homo sapiens), sequence (P10586 whole entry, the tested form may be a part): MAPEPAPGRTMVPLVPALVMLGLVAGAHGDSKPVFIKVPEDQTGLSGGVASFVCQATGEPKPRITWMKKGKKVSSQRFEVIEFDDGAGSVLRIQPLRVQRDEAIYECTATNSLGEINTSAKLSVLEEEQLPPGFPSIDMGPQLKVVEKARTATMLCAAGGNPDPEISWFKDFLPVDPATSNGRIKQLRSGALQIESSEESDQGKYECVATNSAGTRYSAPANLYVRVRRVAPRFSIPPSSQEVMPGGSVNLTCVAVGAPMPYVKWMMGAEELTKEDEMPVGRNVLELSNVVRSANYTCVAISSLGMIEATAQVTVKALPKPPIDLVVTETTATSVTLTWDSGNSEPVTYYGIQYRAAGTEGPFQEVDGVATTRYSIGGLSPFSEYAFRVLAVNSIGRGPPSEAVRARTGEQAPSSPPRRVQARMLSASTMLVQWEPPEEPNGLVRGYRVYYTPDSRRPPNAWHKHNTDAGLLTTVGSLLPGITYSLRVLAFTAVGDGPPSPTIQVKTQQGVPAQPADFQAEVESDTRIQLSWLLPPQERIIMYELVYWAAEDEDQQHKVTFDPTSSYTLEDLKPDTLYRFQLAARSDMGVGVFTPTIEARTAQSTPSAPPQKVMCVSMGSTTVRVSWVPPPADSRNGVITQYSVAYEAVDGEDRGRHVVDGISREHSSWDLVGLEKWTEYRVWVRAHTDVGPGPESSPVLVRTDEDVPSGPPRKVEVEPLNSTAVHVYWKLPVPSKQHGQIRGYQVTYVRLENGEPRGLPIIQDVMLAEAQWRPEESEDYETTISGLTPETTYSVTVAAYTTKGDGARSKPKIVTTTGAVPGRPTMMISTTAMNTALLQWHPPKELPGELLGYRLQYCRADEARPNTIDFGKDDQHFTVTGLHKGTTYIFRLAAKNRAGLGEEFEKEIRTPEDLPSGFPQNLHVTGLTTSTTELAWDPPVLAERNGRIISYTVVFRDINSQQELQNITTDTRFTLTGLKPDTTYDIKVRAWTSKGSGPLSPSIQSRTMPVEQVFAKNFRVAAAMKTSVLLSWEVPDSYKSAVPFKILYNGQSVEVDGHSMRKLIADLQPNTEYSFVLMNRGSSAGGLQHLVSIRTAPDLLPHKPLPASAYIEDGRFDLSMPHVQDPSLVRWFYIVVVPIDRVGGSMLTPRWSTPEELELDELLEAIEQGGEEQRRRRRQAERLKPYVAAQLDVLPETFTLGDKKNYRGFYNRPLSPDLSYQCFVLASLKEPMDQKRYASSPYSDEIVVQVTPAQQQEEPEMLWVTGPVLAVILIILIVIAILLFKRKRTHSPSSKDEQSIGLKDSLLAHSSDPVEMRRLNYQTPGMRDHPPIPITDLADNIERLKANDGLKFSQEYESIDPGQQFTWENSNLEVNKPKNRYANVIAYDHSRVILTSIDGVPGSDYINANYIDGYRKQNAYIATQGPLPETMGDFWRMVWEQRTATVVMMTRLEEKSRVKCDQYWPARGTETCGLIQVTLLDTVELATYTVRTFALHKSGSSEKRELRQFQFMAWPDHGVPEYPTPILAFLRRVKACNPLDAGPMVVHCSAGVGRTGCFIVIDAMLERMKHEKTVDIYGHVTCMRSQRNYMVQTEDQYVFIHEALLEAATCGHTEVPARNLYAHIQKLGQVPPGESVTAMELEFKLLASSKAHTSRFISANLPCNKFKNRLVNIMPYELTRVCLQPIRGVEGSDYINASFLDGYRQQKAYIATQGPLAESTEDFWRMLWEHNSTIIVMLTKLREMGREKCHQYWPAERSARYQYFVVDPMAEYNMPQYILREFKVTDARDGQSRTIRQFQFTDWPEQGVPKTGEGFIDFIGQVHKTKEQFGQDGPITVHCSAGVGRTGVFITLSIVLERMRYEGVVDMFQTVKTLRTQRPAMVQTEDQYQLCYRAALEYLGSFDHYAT

Structure (SMILES)	inhibition [1] [%]	Control Uptake [2] [%]	inhibition [3] [%]	inhibition [4] [%]	inhibition [5] [%]	inhibition [6] [%]
CCCCCNC(=O)[C@H](Cc1ccc(OCC(=O)O)c(C(=O)O)c1)NC(=O)[C@H](Cc1ccccc1)NC(=O)Cc1c[nH]c2ccccc12	0	73	38	47	88	
CCCCCNC(=O)[C@H](Cc1ccc(OC(C(=O)O)C(=O)O)cc1)NC(=O)[C@H](Cc1ccccc1)NC(=O)CCOC	6	104	11	19	65	94
CCCCCNC(=O)[C@H](Cc1ccc(OC(C(=O)O)C(=O)O)cc1)NC(=O)[C@H](CCc1ccccc1)NC(=O)OC(C)(C)C	7	104	0	2	17	77
CCCCCNC(=O)[C@H](Cc1ccc(OCC(=O)O)c(C(=O)O)c1)NC(=O)[C@H](Cc1ccccc1)NC(=O)Cc1ccc(C)cc1	6	77	20	39	85	
CCCCCNC(=O)[C@H](Cc1ccc(OC(C(=O)O)C(=O)O)cc1)NC(=O)[C@H](Cc1cccc2ccccc12)NC(=O)OC(C)(C)C	34	84	8	3	33	86
CCCCCNC(=O)[C@H](Cc1ccc(OCC(=O)O)c(C(=O)O)c1)NC(=O)[C@H](Cc1ccccc1)NC(=O)CSc1nc[nH]n1	0	80	6	36	82	
CCCCCNC(=O)[C@H](Cc1ccc(OC(C(=O)O)C(=O)O)cc1)NC(=O)[C@H](CC(N)=O)NC(=O)OC(C)(C)C	0	110	8	9	40	85
CCCCCNC(=O)[C@H](Cc1ccc(OCC(=O)O)c(C(=O)O)c1)NC(=O)[C@H](Cc1ccccc1)NC(=O)CCCO	0	108	27	23	78	
CCCCCNC(=O)[C@H](Cc1ccc(OC(C(=O)O)C(=O)O)cc1)NC(=O)[C@H](Cc1ccc(O)cc1)NC(=O)OC(C)(C)C	0	96	5	10	50	90
CCCCCNC(=O)[C@H](Cc1ccc(OCC(=O)O)c(C(=O)O)c1)NC(=O)[C@H](Cc1ccccn1)NC(=O)OC(C)(C)C	2	106	1	10	50	
CCCCCNC(=O)[C@H](Cc1ccc(OCC(=O)O)c(C(=O)O)c1)NC(=O)[C@H](CO)NC(=O)OC(C)(C)C	1	84	4	11	41	
CCCCCNC(=O)[C@H](Cc1ccc(OC(C(=O)O)C(=O)O)cc1)NC(=O)[C@H](Cc1ccccc1)NC(=O)CCNC(=O)OC(C)(C)C	2	87	8	14	62	93
CCCCCNC(=O)[C@H](Cc1ccc(OCC(=O)O)c(C(=O)O)c1)NC(=O)[C@H](Cc1ccccc1)NC(=O)C[S+]([O-])c1nc[nH]n1 (some centres not stated)	0	92	17	40	85	
CCCCCNC(=O)[C@H](Cc1ccc(OCC(=O)O)c(C(=O)O)c1)NC(=O)[C@H](Cc1ccccc1)NC(=O)Cc1ccccc1	0	73	18	45	87	
CCCCCNC(=O)[C@H](Cc1ccc(OCC(=O)O)c(C(=O)O)c1)NC(=O)[C@H](Cc1ccccc1)NC(=O)CSc1c[nH]nn1	0	86	5	49	88	
CCCCCNC(=O)[C@H](Cc1ccc(OCC(=O)O)c(C(=O)O)c1)NC(=O)[C@H](Cc1ccccc1)NC(=O)Cc1ccc(O)cc1	7	96	34	46	88	
CCCCCNC(=O)[C@H](Cc1ccc(OCC(=O)O)c(C(=O)O)c1)NC(=O)[C@H](Cc1ccccc1)N1CCCC1=O	0	95	5	24	71	
CCCCCNC(=O)[C@H](Cc1ccc(OCC(=O)O)c(C(=O)O)c1)NC(=O)[C@H](Cc1ccccc1)NC(=O)CCNS(C)(=O)=O	10	81	25	15	73	
CCCCCNC(=O)[C@H](Cc1ccc(OCC(=O)O)c(C(=O)O)c1)NC(=O)[C@H](C)NC(=O)OC(C)(C)C	4	76	5	8	43	
CCCCCNC(=O)[C@H](Cc1ccc(OCC(=O)O)c(C(=O)O)c1)NC(=O)[C@H](CCO)NC(=O)OC(C)(C)C	0	74	8	11	45	
CCCCCNC(=O)[C@H](Cc1ccc(OCC(=O)O)c(C(=O)O)c1)NC(=O)[C@H](Cc1ccc(O)cc1)NC(=O)OC(C)(C)C	0	115	5	32	81	
CCCCCNC(=O)[C@H](Cc1ccc(OCC(=O)O)c(C(=O)O)c1)NC(=O)[C@H](Cc1ccccc1)NC(C)=O	0	95	13	28	77	
CCCCCNC(=O)[C@H](Cc1ccc(OCC(=O)O)c(C(=O)O)c1)NC(=O)[C@H](Cc1ccccc1)NC(=O)Cc1cccc(O)c1	6	108	32	43	86	
CCCCCNC(=O)[C@H](Cc1ccc(OCC(=O)O)c(C(=O)O)c1)NC(=O)[C@H](Cc1ccccc1)NC(=O)OC(C)(C)C	0	108				
CCCCCNC(=O)[C@H](Cc1ccc(OCC(=O)O)c(C(=O)O)c1)NC(=O)[C@H](CCOCOC)NC(=O)OC(C)(C)C	0	113	6	6	42	
CCCCCNC(=O)[C@H](Cc1ccc(OCC(=O)O)c(C(=O)O)c1)NC(=O)[C@H](Cc1ccccc1)NC(=O)CCNC(=O)OC(C)(C)C	0	88	19	19	75	
CCCCCNC(=O)[C@H](Cc1ccc(OCC(=O)O)c(C(=O)O)c1)NC(=O)[C@H](Cc1ccccc1)NC(=O)CCCc1ccccc1	0	73	17	19	70	
CCCCCNC(=O)[C@H](Cc1ccc(OCC(=O)O)c(C(=O)O)c1)NC(=O)[C@H](Cc1ccccc1)NC(=O)CCOC	0	89	2	37	83	
CCCCCNC(=O)[C@H](Cc1ccc(OCC(=O)O)c(C(=O)O)c1)NC(=O)[C@H](COCOC)NC(=O)OC(C)(C)C	2	70		16	51	
